These results are taken from ChEMBL document CHEMBL1146219, “Synthesis and evaluation of novel radioiodinated benzamides for malignant melanoma” (J Med Chem, 2007).

Data set [1] concerns the target Sigma non-opioid intracellular receptor 1 (Cavia porcellus, UniProt Q60492). Description: Displacement of [3H](+)-pentazocine from sigma 1 receptor in guinea pig brain membrane. Format: cell membranes. The essentials:
(§1)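 Guinea pig brain membranes, incubated in duplicate for 2 h at 25 °C in Tris-HCl pH 8.0. Benzamide 10⁻¹⁰ to […] against 2 nM [³H]-(+)-pentazocine (σ₁) or 2 nM [³H]DTG plus 100 nM (+)-pentazocine (σ₂). Nonspecific binding defined with 1 µM haloperidol. GF/B filtration, bound activity by β-scintillation counting, giving IC50 then Ki. Full curves run only where 10⁻⁵ M inhibited >90%.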
For orientation: Displacement assays read how much labelled ligand stays bound in the presence of the test substance.

A short description of data set [2]: Displacement of [3H]DTG from sigma 2 receptor in guinea pig brain membrane. Format: cell membranes, Cavia porcellus. The essentials: as §1
A short description of data set [3]: Lipophilicity, log P at pH 7.5. It counts as physicochemical. The following applies: buffer.
Data set [4] deals with Lung. Briefly: Biodistribution in lung of B16F0 tumor bearing C57BL/6J mouse at 0.37-0.74 MBq, iv after 6 hrs. Format: ADME, organism-based. Particulars: in vivo. The essentials:
(§2)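 Female C57BL/6J mice (15-18 g) were given B16F0 cells subcutaneously in the left flank (0.1 mL of 3 × 10⁶ viable cells/mL in Ca²⁺/Mg²⁺-free PBS) at 6-7 weeks and used after ten days. [¹²³I]benzamide (0.37-0.74 MBq, 100 µL, saline) was injected via the tail vein. Groups of n = 5 were killed by CO₂ and cervical dislocation. Organs were weighed and γ-counted, and the carcass was counted too.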

In data set [5] the test system is Liver. Description: Biodistribution in liver of B16F0 tumor bearing C57BL/6J mouse at 0.37-0.74 MBq, iv after 6 hrs. It counts as ADME, organism-based. Particulars: in vivo. The essentials: as §2
The test system of data set [6] is Blood. Description: Biodistribution in blood of B16F0 tumor bearing C57BL/6J mouse at 0.37-0.74 MBq, iv after 72 hrs. Format: ADME, organism-based. The following applies: in vivo. The essentials:
as §2

Data set [7] deals with Kidney. Description: Biodistribution in kidney of B16F0 tumor bearing C57BL/6J mouse at 0.37-0.74 MBq, iv after 72 hrs. It counts as ADME, organism-based. Particulars: in vivo. The essentials: as §2
The subject of data set [8] is Lung. Description: Biodistribution in lung of B16F0 tumor bearing C57BL/6J mouse at 0.37-0.74 MBq, iv after 1 hr. The following applies: in vivo. Format: ADME, organism-based. The essentials:
as §2

The test system of data set [9] is Kidney. Description: Biodistribution in kidney of B16F0 tumor bearing C57BL/6J mouse at 0.37-0.74 MBq, iv after 24 hrs. Format: ADME, organism-based. The following applies: in vivo. The essentials:
as §2

Data set [10] can be described thus: Biodistribution in melanoma of B16F0 tumor bearing C57BL/6J mouse at 0.37-0.74 MBq, iv after 1 hr. It counts as ADME, organism-based, B16-F0. Particulars: in vivo. The essentials:
as §2

Data set [11] relates to Brain. Description: Biodistribution in brain of B16F0 tumor bearing C57BL/6J mouse at 0.37-0.74 MBq, iv after 24 hrs. It counts as ADME, organism-based. Particulars: in vivo. The essentials: as §2
For data set [12], the system named is Kidney. Briefly: Biodistribution in kidney of B16F0 tumor bearing C57BL/6J mouse at 0.37-0.74 MBq, iv after 1 hr. Particulars: in vivo. Format: ADME, organism-based. The essentials: as §2
Data set [13] has as its system Blood. Description: Biodistribution in blood of B16F0 tumor bearing C57BL/6J mouse at 0.37-0.74 MBq, iv after 1 hr. It counts as ADME, organism-based. The following applies: in vivo. The essentials: as §2
Data set [14] is described as follows: Biodistribution in melanoma of B16F0 tumor bearing C57BL/6J mouse at 0.37-0.74 MBq, iv after 24 hrs. The following applies: in vivo. Format: ADME, organism-based, B16-F0. The essentials: as §2
The test system of data set [15] is Blood. Description: Biodistribution in blood of B16F0 tumor bearing C57BL/6J mouse at 0.37-0.74 MBq, iv after 24 hrs. Particulars: in vivo. It counts as ADME, organism-based. The essentials:
as §2

Data set [16] concerns Lung. Briefly: Biodistribution in lung of B16F0 tumor bearing C57BL/6J mouse at 0.37-0.74 MBq, iv after 24 hrs. It counts as ADME, organism-based. Particulars: in vivo. The essentials: as §2
For data set [17], the system named is Blood. Description: Biodistribution in blood of B16F0 tumor bearing C57BL/6J mouse at 0.37-0.74 MBq, iv after 6 hrs. The following applies: in vivo. It counts as ADME, organism-based. The essentials:
as §2

For data set [18], the system named is Blood. Description: Biodistribution in blood of B16F0 tumor bearing C57BL/6J mouse at 0.37-0.74 MBq, iv after 48 hrs. It counts as ADME, organism-based. The following applies: in vivo. The essentials:
as §2

Data set [19] concerns Heart. Briefly: Biodistribution in heart of B16F0 tumor bearing C57BL/6J mouse at 0.37-0.74 MBq, iv after 1 hr. Particulars: in vivo. It counts as ADME, organism-based. The essentials:
as §2

Data set [20] has as its system Kidney. Description: Biodistribution in kidney of B16F0 tumor bearing C57BL/6J mouse at 0.37-0.74 MBq, iv after 48 hrs. Format: ADME, organism-based. Particulars: in vivo. The essentials: as §2
Data set [21] concerns Heart. Description: Biodistribution in heart of B16F0 tumor bearing C57BL/6J mouse at 0.37-0.74 MBq, iv after 48 hrs. The following applies: in vivo. Format: ADME, organism-based. The essentials: as §2
The subject of data set [22] is Brain. Description: Biodistribution in brain of B16F0 tumor bearing C57BL/6J mouse at 0.37-0.74 MBq, iv after 48 hrs. It counts as ADME, organism-based. Particulars: in vivo. The essentials:
as §2

In data set [23] the test system is Brain. Briefly: Biodistribution in brain of B16F0 tumor bearing C57BL/6J mouse at 0.37-0.74 MBq, iv after 1 hr. It counts as ADME, organism-based. The following applies: in vivo. The essentials: as §2
Data set [24] relates to Liver. Description: Biodistribution in liver of B16F0 tumor bearing C57BL/6J mouse at 0.37-0.74 MBq, iv after 48 hrs. It counts as ADME, organism-based. Particulars: in vivo. The essentials:
as §2

Data set [25] relates to Heart. Description: Biodistribution in heart of B16F0 tumor bearing C57BL/6J mouse at 0.37-0.74 MBq, iv after 72 hrs. It counts as ADME, organism-based. The following applies: in vivo. The essentials:
as §2

For data set [26], the system named is Kidney. Description: Biodistribution in kidney of B16F0 tumor bearing C57BL/6J mouse at 0.37-0.74 MBq, iv after 6 hrs. Particulars: in vivo. Format: ADME, organism-based. The essentials:
as §2

A short description of data set [27]: Biodistribution in melanoma of B16F0 tumor bearing C57BL/6J mouse at 0.37-0.74 MBq, iv after 72 hrs. Format: ADME, organism-based, B16-F0. Particulars: in vivo. The essentials:
(§3)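 Female C57BL/6J mice (15-18 g) carrying s.c. B16F0 flank tumors (0.1 mL of 3 × 10⁶ viable cells per mL in Ca²⁺/Mg²⁺-free PBS, inoculated at 6-7 weeks, used 10 days later). [¹²³I]tracer 0.37-0.74 MBq in saline, 100 µL, tail-vein i.v. Groups of n = 5 killed at 1-72 h. Organs weighed and γ-counted, carcass activity also counted, values as %ID/g.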

The subject of data set [28] is Heart. Description: Biodistribution in heart of B16F0 tumor bearing C57BL/6J mouse at 0.37-0.74 MBq, iv after 6 hrs. It counts as ADME, organism-based. Particulars: in vivo. The essentials: as §2
In data set [29] the test system is Heart. Description: Biodistribution in heart of B16F0 tumor bearing C57BL/6J mouse at 0.37-0.74 MBq, iv after 24 hrs. Particulars: in vivo. Format: ADME, organism-based. The essentials: as §2
Data set [30] has as its system Liver. Description: Biodistribution in liver of B16F0 tumor bearing C57BL/6J mouse at 0.37-0.74 MBq, iv after 72 hrs. Format: ADME, organism-based. Particulars: in vivo. The essentials: as §2
Data set [31] concerns Liver. Description: Biodistribution in liver of B16F0 tumor bearing C57BL/6J mouse at 0.37-0.74 MBq, iv after 24 hrs. It counts as ADME, organism-based. Particulars: in vivo. The essentials:
as §2

A short description of data set [32]: Biodistribution in melanoma of B16F0 tumor bearing C57BL/6J mouse at 0.37-0.74 MBq, iv after 48 hrs. It counts as ADME, organism-based, B16-F0. The following applies: in vivo. The essentials: as §2
A short description of data set [33]: Biodistribution in melanoma of B16F0 tumor bearing C57BL/6J mouse at 0.37-0.74 MBq, iv after 6 hrs. It counts as ADME, organism-based, B16-F0. The following applies: in vivo. The essentials: as §3
Data set [34] concerns Lung. Description: Biodistribution in lung of B16F0 tumor bearing C57BL/6J mouse at 0.37-0.74 MBq, iv after 48 hrs. The following applies: in vivo. Format: ADME, organism-based. The essentials: as §2
Data set [35] relates to Liver. Description: Biodistribution in liver of B16F0 tumor bearing C57BL/6J mouse at 0.37-0.74 MBq, iv after 1 hr. It counts as ADME, organism-based. Particulars: in vivo. The essentials: as §2
Data set [36] relates to Brain. Description: Biodistribution in brain of B16F0 tumor bearing C57BL/6J mouse at 0.37-0.74 MBq, iv after 6 hrs. It counts as ADME, organism-based. Particulars: in vivo. The essentials: as §2

Sequence of Sigma non-opioid intracellular receptor 1 (Q60492 whole entry): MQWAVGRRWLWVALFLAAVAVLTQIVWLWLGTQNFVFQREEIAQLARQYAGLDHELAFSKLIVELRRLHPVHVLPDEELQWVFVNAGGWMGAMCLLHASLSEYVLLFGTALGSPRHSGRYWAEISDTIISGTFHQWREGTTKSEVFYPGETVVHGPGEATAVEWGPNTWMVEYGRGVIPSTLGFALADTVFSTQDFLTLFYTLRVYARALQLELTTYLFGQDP

What is called Ki is a measure of affinity in units of concentration, obtained from inhibition or displacement. Higher therefore signals a looser hold on the target. One may read the logD as lipophilicity at a set pH, counting ionised and neutral species. In the case of `CCCN(CCC)CCCCNC(=O)c1ccc(I)cc1`, the inhibition constant (Ki) in data set [1] came out at 1.3 µM; in [2], 1 µM. Besides, the logD in data set [3] was 2.46.
As to `CCN(CC)CCNC(=O)c1cc([123I])c(NC(C)=O)cc1OC`, the Drug uptake in [4] was determined as 0.4 % ID/g; in [5], 2.3 % ID/g; in data set [6] it was 0.06 % ID/g; in [7] it was 0.06 % ID/g; in data set [8] it was 1.3 % ID/g; in data set [9], 0.08 % ID/g. Also, the Drug uptake in data set [10] amounted to 9.6 % ID/g; in [11] it was 0.01 % ID/g; in [12], 2.3 % ID/g; in data set [13], 0.98 % ID/g; in [14] it was 5.2 % ID/g; in data set [15], 0.08 % ID/g. The Drug uptake in [16] was 0.09 % ID/g; in data set [17], 0.35 % ID/g; in [18] it was 0.03 % ID/g; in data set [19] it was 0.79 % ID/g; in [20], 0.04 % ID/g; in data set [21] it was 0.07 % ID/g. The Drug uptake is reported as 0.01 % ID/g in data set [22]; 0.13 % ID/g in [23]; 0.51 % ID/g in data set [24]; 0.18 % ID/g in data set [25]; 0.44 % ID/g in [26]; 2.2 % ID/g in [27]. Further, the Drug uptake in [28] worked out at 0.31 % ID/g; in data set [29], 0.12 % ID/g; in [30], 0.28 % ID/g; in data set [31] it was 1.1 % ID/g; in data set [32], 3.4 % ID/g; in [33], 8.5 % ID/g. Moreover, the Drug uptake came to 0.07 % ID/g in [34], 9 % ID/g in [35] and 0.02 % ID/g in data set [36].
With `CCN(CC)CCNC(=O)c1cc(I)c(NS(=O)(=O)c2ccc(C)cc2)cc1OC`, the Ki was 0.65 µM in data set [1] and > 100 µM in data set [2]. Further, the logD in [3] came to 1.95.
Consider `CCN(CC)CCNC(=O)c1cc(I)c(NS(C)(=O)=O)cc1OC`, for which the Ki in [1] was found to be 0.8 µM; in data set [2], 45 µM. The compound further came in with a logD in data set [3] of 0.82.
